Measurements reported in ChEMBL document CHEMBL2062460, “Disubstituted thiourea derivatives and their activity on CNS: synthesis and biological evaluation” (Eur J Med Chem, 2012).
Converted amounts (≈) assume the structure as drawn. The source made the active and inactive calls. The rule behind the calls is not given here.

What was measured:
Escherichia coli [1] = test: Antibacterial activity against Escherichia coli NCTC 8196 at 400 ug/disc after 18 hrs by disc diffusion method; format: functional, organism-based
Outline: (§1)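 Disc diffusion per CLSI on Mueller–Hinton II agar; 9 mm paper discs loaded from methanol or DMSO solutions to 400 µg per disc, dried; growth inhibition zone diameter read after 18 h at 35 °C.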

Staphylococcus aureus [2] = test: Antibacterial activity against Staphylococcus aureus ATCC 25923 after 18 hrs by twofold serial agar dilution technique; format: functional; settings: ATCC 25923, 18 h
Outline: (§2)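 Twofold serial agar dilution on Mueller–Hinton II agar, following CLSI guidelines. Compounds were dissolved in methanol or DMSO and tested at final agar concentrations of 3.125–400 µg/mL. Final inoculum was 10^4 CFU/mL.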

Staphylococcus aureus [3] = test: Antibacterial activity against methicillin-resistant Staphylococcus aureus clinical isolate 277/08 after 18 hrs by twofold serial agar dilution technique; format: functional; settings: clinical isolate 277/08, 18 h
Outline: (§3)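 Clinical isolates came from patients in Warsaw Medical University Hospitals and were classed as methicillin-susceptible or -resistant. MIC was determined by twofold serial agar dilution on Mueller–Hinton II agar (CLSI), 3.125–400 µg/mL in agar, with compounds in methanol or DMSO. Inoculum was 10^4 CFU/mL and plates were read after 18 h at 35 °C.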

Staphylococcus aureus [4] = test: Antibacterial activity against Staphylococcus aureus NCTC 4163 at 400 ug/disc after 18 hrs by disc diffusion method; format: functional; settings: NCTC 4163, 18 h, read-out: DIZ; outline: as §1
Staphylococcus aureus [5] = test: Antibacterial activity against methicillin-susceptible Staphylococcus aureus clinical isolate 256/08 after 18 hrs by twofold serial agar dilution technique; format: functional; settings: clinical isolate 256/08, 18 h; outline: as §3
[6] = test system: Staphylococcus epidermidis; test: Antibacterial activity against Staphylococcus epidermidis ATCC 12228 after 18 hrs by twofold serial agar dilution technique; format: functional; settings: ATCC 12228, 18 h; outline: as §2
Staphylococcus aureus [7] = test: Antibacterial activity against Staphylococcus aureus NCTC 4163 after 18 hrs by twofold serial agar dilution technique; format: functional; settings: NCTC 4163, 18 h; outline: as §2
Micrococcus luteus [8] = test: Antibacterial activity against Micrococcus luteus ATCC 10240 at 400 ug/disc after 18 hrs by disc diffusion method; format: functional; settings: ATCC 10240, 18 h, read-out: DIZ; outline: as §1
Staphylococcus aureus [9] = test: Antibacterial activity against methicillin-resistant Staphylococcus aureus clinical isolate 325/09 after 18 hrs by twofold serial agar dilution technique; format: functional; settings: clinical isolate 325/09, 18 h; outline: as §3
[10] = test system: Bordetella bronchiseptica; test: Antibacterial activity against Bordetella bronchiseptica ATCC 4617 at 400 ug/disc after 18 hrs by disc diffusion method; format: functional, organism-based; outline: as §1
Escherichia coli [11] = test: Antibacterial activity against Escherichia coli ATCC 25922 at 400 ug/disc after 18 hrs by disc diffusion method; format: functional, organism-based; outline: as §1
Candida parapsilosis = test: Antifungal activity against Candida parapsilosis ATCC 22019 at 400 ug/disc after 18 hrs by disc diffusion method; format: functional, organism-based
Outline: (§4)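 Yeasts tested by disc diffusion (CLSI) on RPMI agar with 2% glucose; 9 mm paper discs bearing 400 µg compound from methanol or DMSO solution; inhibition zone diameter read after 18 h at 35 °C.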

Staphylococcus aureus [12] = test: Antibacterial activity against methicillin-susceptible Staphylococcus aureus clinical isolate 261/08 after 18 hrs by twofold serial agar dilution technique; format: functional; settings: clinical isolate 261/08, 18 h; outline: as §3
Pseudomonas aeruginosa = test: Antibacterial activity against Pseudomonas aeruginosa ATCC 27853 at 400 ug/disc after 18 hrs by disc diffusion method; format: functional, organism-based; outline: as §1
Candida albicans [13] = test: Antifungal activity against Candida albicans ATCC 10231 at 400 ug/disc after 18 hrs by disc diffusion method; format: functional, organism-based; outline: as §4
Staphylococcus aureus [14] = test: Antibacterial activity against Staphylococcus aureus ATCC 29213 after 18 hrs by twofold serial agar dilution technique; format: functional; settings: ATCC 29213, 18 h; outline: as §2
Staphylococcus aureus [15] = test: Antibacterial activity against methicillin-resistant Staphylococcus aureus clinical isolate 306/08 after 18 hrs by twofold serial agar dilution technique; format: functional; settings: clinical isolate 306/08, 18 h; outline: as §3
Micrococcus luteus [16] = test: Antibacterial activity against Micrococcus luteus ATCC 9341 after 18 hrs by twofold serial agar dilution technique; format: functional; settings: ATCC 9341, 18 h
Staphylococcus aureus [17] = test: Antibacterial activity against methicillin-susceptible Staphylococcus aureus clinical isolate 268/08 after 18 hrs by twofold serial agar dilution technique; format: functional; settings: clinical isolate 268/08, 18 h; outline: as §3
Candida albicans [18] = test: Antifungal activity against Candida albicans ATCC 90028 at 400 ug/disc after 18 hrs by disc diffusion method; format: functional, organism-based; outline: as §4
Proteus vulgaris = test: Antibacterial activity against Proteus vulgaris NCTC 4635 at 400 ug/disc after 18 hrs by disc diffusion method; format: functional, organism-based; outline: as §1
[19] = test system: Staphylococcus epidermidis; test: Antibacterial activity against methicillin-resistant Staphylococcus epidermidis clinical isolate 311/08 after 18 hrs by twofold serial agar dilution technique; format: functional; settings: clinical isolate 311/08, 18 h; outline: as §3
[20] = test system: Staphylococcus epidermidis; test: Antibacterial activity against methicillin-resistant Staphylococcus epidermidis clinical isolate 316/08 after 18 hrs by twofold serial agar dilution technique; format: functional; settings: clinical isolate 316/08, 18 h; outline: as §3
[21] = test system: Staphylococcus epidermidis; test: Antibacterial activity against methicillin-resistant Staphylococcus epidermidis clinical isolate 341/09 after 18 hrs by twofold serial agar dilution technique; format: functional; settings: clinical isolate 341/09, 18 h; outline: as §3
[22] = test system: Staphylococcus epidermidis; test: Antibacterial activity against methicillin-resistant Staphylococcus epidermidis clinical isolate 343/09 after 18 hrs by twofold serial agar dilution technique; format: functional; settings: clinical isolate 343/09, 18 h; outline: as §3
[23] = Cytotoxicity against human MT4 cells after 96 hrs by MTT assay; format: cell-based

Structure (SMILES)	diameter of the inhibition zone (DIZ) (Escherichia coli [1])	MIC (Staphylococcus aureus [2]) [µg/mL]	MIC (Staphylococcus aureus [3]) [µg/mL]	zone of inhibition at 400 µg/disc (Staphylococcus aureus [4]) [mm]	MIC (Staphylococcus aureus [5]) [µg/mL]	MIC [6] [µg/mL]	MIC (Staphylococcus aureus [7]) [µg/mL]	zone of inhibition at 400 µg/disc (Micrococcus luteus [8]) [mm]	MIC (Staphylococcus aureus [9]) [µg/mL]	diameter of the inhibition zone (DIZ) [10]	diameter of the inhibition zone (DIZ) (Escherichia coli [11])	diameter of the inhibition zone (DIZ) (Candida parapsilosis)	MIC (Staphylococcus aureus [12]) [µg/mL]	diameter of the inhibition zone (DIZ) (Pseudomonas aeruginosa)	diameter of the inhibition zone (DIZ) (Candida albicans [13])	MIC (Staphylococcus aureus [14]) [µg/mL]	MIC (Staphylococcus aureus [15]) [µg/mL]	MIC (Micrococcus luteus [16]) [µg/mL]	MIC (Staphylococcus aureus [17]) [µg/mL]	diameter of the inhibition zone (DIZ) (Candida albicans [18])	further results
Fc1ccccc1NC(=S)Nc1nc[nH]n1	inactive	200 (≈ 843 µM)	> 400	12	> 400	200 (≈ 843 µM)	200 (≈ 843 µM)	38	> 400	inactive	inactive	inactive	> 400	inactive	inactive	200 (≈ 843 µM)	> 400	100 (≈ 421 µM)	> 400	inactive	diameter of the inhibition zone (DIZ) (Proteus vulgaris): inactive
Fc1cccc(NC(=S)Nc2nc[nH]n2)c1	inactive	50 (≈ 211 µM)	12.5 (≈ 52.7 µM)	16	25 (≈ 105 µM)	50 (≈ 211 µM)	50 (≈ 211 µM)	40	12.5 (≈ 52.7 µM)	inactive	inactive	inactive	25 (≈ 105 µM)	inactive	inactive	50 (≈ 211 µM)	12.5 (≈ 52.7 µM)	50 (≈ 211 µM)	25 (≈ 105 µM)	inactive	diameter of the inhibition zone (DIZ) (Proteus vulgaris): inactive
S=C(Nc1nc[nH]n1)Nc1ccccc1Br	inactive	50 (≈ 168 µM)	50 (≈ 168 µM)	11	50 (≈ 168 µM)	25 (≈ 83.8 µM)	50 (≈ 168 µM)	15	50 (≈ 168 µM)	inactive	inactive	inactive	50 (≈ 168 µM)	inactive	inactive	50 (≈ 168 µM)	50 (≈ 168 µM)	6.25 (≈ 21 µM)	50 (≈ 168 µM)	inactive	MIC [19]: 100 µg/mL (≈ 335 µM); MIC [20]: 100 µg/mL (≈ 335 µM); MIC [21]: 100 µg/mL (≈ 335 µM); MIC [22]: 50 µg/mL (≈ 168 µM); CC50 at 96 h [23]: > 100 µM; diameter of the inhibition zone (DIZ) (Proteus vulgaris): inactive
S=C(Nc1ccc(Cl)cc1)Nc1nc[nH]n1	inactive	25 (≈ 98.5 µM)	50 (≈ 197 µM)	23	25 (≈ 98.5 µM)	25 (≈ 98.5 µM)	25 (≈ 98.5 µM)	30	25 (≈ 98.5 µM)	inactive	inactive	inactive	25 (≈ 98.5 µM)	inactive	inactive	25 (≈ 98.5 µM)	25 (≈ 98.5 µM)	25 (≈ 98.5 µM)	25 (≈ 98.5 µM)	inactive	MIC [19]: 25 µg/mL (≈ 98.5 µM); MIC [20]: 25 µg/mL (≈ 98.5 µM); MIC [21]: 12.5 µg/mL (≈ 49.3 µM); MIC [22]: 25 µg/mL (≈ 98.5 µM); CC50 at 96 h [23]: 47 µM; diameter of the inhibition zone (DIZ) (Proteus vulgaris): inactive
S=C(Nc1ccc(Br)cc1)Nc1nc[nH]n1	inactive	50 (≈ 168 µM)	50 (≈ 168 µM)	17	25 (≈ 83.8 µM)	25 (≈ 83.8 µM)	50 (≈ 168 µM)	29	50 (≈ 168 µM)	inactive	inactive	inactive	25 (≈ 83.8 µM)	inactive	inactive	25 (≈ 83.8 µM)	50 (≈ 168 µM)	25 (≈ 83.8 µM)	50 (≈ 168 µM)	inactive	MIC [19]: 50 µg/mL (≈ 168 µM); MIC [20]: 50 µg/mL (≈ 168 µM); MIC [21]: 50 µg/mL (≈ 168 µM); MIC [22]: 25 µg/mL (≈ 83.8 µM); CC50 at 96 h [23]: > 100 µM; diameter of the inhibition zone (DIZ) (Proteus vulgaris): inactive
S=C(Nc1ccc(I)cc1)Nc1nc[nH]n1	inactive	25 (≈ 72.4 µM)	25 (≈ 72.4 µM)	12	25 (≈ 72.4 µM)	25 (≈ 72.4 µM)	25 (≈ 72.4 µM)	16	25 (≈ 72.4 µM)	inactive	inactive	inactive	25 (≈ 72.4 µM)	inactive	inactive	25 (≈ 72.4 µM)	50 (≈ 145 µM)	12.5 (≈ 36.2 µM)	25 (≈ 72.4 µM)	inactive	MIC [19]: 50 µg/mL (≈ 145 µM); MIC [20]: 50 µg/mL (≈ 145 µM); MIC [21]: 50 µg/mL (≈ 145 µM); MIC [22]: 50 µg/mL (≈ 145 µM); CC50 at 96 h [23]: 46 µM; diameter of the inhibition zone (DIZ) (Proteus vulgaris): inactive
